From ChEMBL document CHEMBL4350976, “Sequence modification of heptapeptide selected by phage display as homing device for HT-29 colon cancer cells to improve the anti-tumour activity of drug delivery systems” (Eur J Med Chem, 2019)
Where a SMILES comes first, the peptide text is derived from it. The star is where a group is joined. X1 = COc1cccc2c1C(=O)c1c(O)c3c(c(O)c1C2=O)C[C@@](O)(/C(C)=N/OCC(=O)*)C[C@@H]3O[C@H]1C[C@H](N)[C@H](O)[C@H](C)O1

Tests used:
[1] = Retention time of the compound using 0.1% TFA in water and 0.1% TFA in acetonitrile-water (80:20 v/v) as eluents by RP-HPLC analysis; assay type: physicochemical
How it was run: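 Analytical RP-HPLC. Eluent A was 0.1% TFA in water and eluent B was 0.1% TFA in acetonitrile-water (80:20, v/v). Gradient: 0% B held to 5 min, then to 90% B at 50 min. Flow 1 mL/min, detection at 220 nm. The column was a Phenomenex Aeris Peptide XB-C18 (250×4.6 mm, 3.6 μm) or a Nucleosil C18 (5 μm, 100 Å, 250×4.6 mm), depending on the conjugate series.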

HT-29 = experiment: Cytostatic activity against human HT-29 cells preincubated for 24 hrs under serum free condition followed by compound washout and further incubation for 48 hrs in presence of serum by MTT assay; assay type: functional, cell-based
How it was run: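 HT-29 cells were exposed to the compound for 24 h, washed, and kept a further 48 h. Viability was read by MTT. Absorbances were normalized to untreated controls and fitted by nonlinear regression to dose-response curves to give IC50.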

SMILES | Retention time [1] | IC50 (HT-29) | Retention_time [1]
COc1cccc2c1C(=O)c1c(O)c3c(c(O)c1C2=O)C[C@@](O)(/C(C)=N/OCC(=O)N[C@@H](CC(C)C)C(=O)N[C@@H](CCCNC(=N)N)C(=O)N[C@@H](CCCNC(=N)N)C(=O)N[C@@H](Cc1ccc(O)cc1)C(=O)N[C@H](C(=O)N[C@@H](Cc1cnc[nH]1)C(=O)N[C@@H](CC(C)C)C(=O)N[C@@H](CCC(=O)O)C(=O)N[C@@H](Cc1ccc(O)cc1)C(=O)N[C@@H](C)C(=O)N[C@H](C(N)=O)[C@@H](C)O)C(C)C)C[C@@H]3O[C@H]1C[C@H](N)[C@H](O)[C@H](C)O1 (X1-LRRYVHLEYAT-NH2) | 29.3 to 31.2 min | 29.5 µM | –
COc1cccc2c1C(=O)c1c(O)c3c(c(O)c1C2=O)C[C@@](O)(/C(C)=N/OCC(=O)N[C@@H](CC(C)C)C(=O)N[C@@H](CCCNC(=N)N)C(=O)N[C@@H](CCCNC(=N)N)C(=O)N[C@@H](Cc1ccc(O)cc1)C(=O)N[C@H](C(=O)N[C@@H](Cc1cnc[nH]1)C(=O)N[C@@H](CC(C)C)C(=O)N[C@@H](Cc1ccccc1)C(=O)N[C@@H](Cc1ccc(O)cc1)C(=O)N[C@@H](CCC(=O)O)C(=O)N[C@H](C(N)=O)[C@@H](C)O)C(C)C)C[C@@H]3O[C@H]1C[C@H](N)[C@H](O)[C@H](C)O1 (X1-LRRYVHLFYET-NH2) | 31.9 to 33.1 min | 54.3 µM | –
COc1cccc2c1C(=O)c1c(O)c3c(c(O)c1C2=O)C[C@@](O)(/C(C)=N/OCC(=O)N[C@@H](CC(C)C)C(=O)N[C@@H](CCCNC(=N)N)C(=O)N[C@@H](CCCNC(=N)N)C(=O)N[C@@H](Cc1ccc(O)cc1)C(=O)N[C@H](C(=O)N[C@@H](Cc1cnc[nH]1)C(=O)N[C@@H](CC(C)C)C(=O)N[C@@H](Cc1ccccc1)C(=O)N[C@@H](Cc1ccc(O)cc1)C(=O)N[C@@H](CCCCN)C(=O)N[C@H](C(N)=O)[C@@H](C)O)C(C)C)C[C@@H]3O[C@H]1C[C@H](N)[C@H](O)[C@H](C)O1 (X1-LRRYVHLFYKT-NH2) | 30.5 to 32 min | 11.5 µM | –
COc1cccc2c1C(=O)c1c(O)c3c(c(O)c1C2=O)C[C@@](O)(/C(C)=N/OCC(=O)N[C@@H](CC(C)C)C(=O)N[C@@H](CCCNC(=N)N)C(=O)N[C@@H](CCCNC(=N)N)C(=O)N[C@@H](Cc1ccc(O)cc1)C(=O)N[C@H](C(=O)N[C@@H](Cc1cnc[nH]1)C(=O)N[C@@H](CC(C)C)C(=O)N[C@@H](Cc1ccccc1)C(=O)N[C@@H](Cc1ccc(O)cc1)C(=O)N[C@@H](CC(N)=O)C(=O)N[C@H](C(N)=O)[C@@H](C)O)C(C)C)C[C@@H]3O[C@H]1C[C@H](N)[C@H](O)[C@H](C)O1 (X1-LRRYVHLFYNT-NH2) | – | 15.4 µM | 31.8 min
COc1cccc2c1C(=O)c1c(O)c3c(c(O)c1C2=O)C[C@@](O)(/C(C)=N/OCC(=O)N[C@@H](CC(C)C)C(=O)N[C@@H](CCCNC(=N)N)C(=O)N[C@@H](CCCNC(=N)N)C(=O)N[C@@H](Cc1ccc(O)cc1)C(=O)N[C@H](C(=O)N[C@@H](Cc1cnc[nH]1)C(=O)N[C@@H](CC(C)C)C(=O)N[C@@H](Cc1ccccc1)C(=O)N[C@@H](Cc1ccc(O)cc1)C(=O)N1CCC[C@H]1C(=O)N[C@H](C(N)=O)[C@@H](C)O)C(C)C)C[C@@H]3O[C@H]1C[C@H](N)[C@H](O)[C@H](C)O1 (X1-LRRYVHLFYPT-NH2) | – | 10.9 µM | 31.6 min
COc1cccc2c1C(=O)c1c(O)c3c(c(O)c1C2=O)C[C@@](O)(/C(C)=N/OCC(=O)N[C@@H](CC(C)C)C(=O)N[C@@H](CCCNC(=N)N)C(=O)N[C@@H](CCCNC(=N)N)C(=O)N[C@@H](Cc1ccc(O)cc1)C(=O)N[C@H](C(=O)N[C@@H](Cc1cnc[nH]1)C(=O)N[C@@H](CC(C)C)C(=O)N[C@@H](Cc1ccccc1)C(=O)N[C@@H](Cc1ccc(O)cc1)C(=O)N[C@@H](CO)C(=O)N[C@H](C(N)=O)[C@@H](C)O)C(C)C)C[C@@H]3O[C@H]1C[C@H](N)[C@H](O)[C@H](C)O1 (X1-LRRYVHLFYST-NH2) | 32.1 to 32.9 min | 17.7 µM | –
COc1cccc2c1C(=O)c1c(O)c3c(c(O)c1C2=O)C[C@@](O)(/C(C)=N/OCC(=O)N[C@@H](CC(C)C)C(=O)N[C@@H](CCCNC(=N)N)C(=O)N[C@@H](CCCNC(=N)N)C(=O)N[C@@H](Cc1ccc(O)cc1)C(=O)N[C@H](C(=O)N[C@@H](Cc1cnc[nH]1)C(=O)N[C@@H](CC(C)C)C(=O)N[C@@H](CCCCN)C(=O)N[C@@H](Cc1ccc(O)cc1)C(=O)N[C@@H](C)C(=O)N[C@H](C(N)=O)[C@@H](C)O)C(C)C)C[C@@H]3O[C@H]1C[C@H](N)[C@H](O)[C@H](C)O1 (X1-LRRYVHLKYAT-NH2) | 28.2 to 30.1 min | 50.3 µM | –
COc1cccc2c1C(=O)c1c(O)c3c(c(O)c1C2=O)C[C@@](O)(/C(C)=N/OCC(=O)N[C@@H](CC(C)C)C(=O)N[C@@H](CCCNC(=N)N)C(=O)N[C@@H](CCCNC(=N)N)C(=O)N[C@@H](Cc1ccc(O)cc1)C(=O)N[C@H](C(=O)N[C@@H](Cc1cnc[nH]1)C(=O)N[C@@H](CC(C)C)C(=O)N[C@@H](CC(C)C)C(=O)N[C@@H](Cc1ccc(O)cc1)C(=O)N[C@@H](C)C(=O)N[C@H](C(N)=O)[C@@H](C)O)C(C)C)C[C@@H]3O[C@H]1C[C@H](N)[C@H](O)[C@H](C)O1 (X1-LRRYVHLLYAT-NH2) | 31.1 to 33.1 min | 7.5 µM | –
COc1cccc2c1C(=O)c1c(O)c3c(c(O)c1C2=O)C[C@@](O)(/C(C)=N/OCC(=O)N[C@@H](CC(C)C)C(=O)N[C@@H](CCCNC(=N)N)C(=O)N[C@@H](CCCNC(=N)N)C(=O)N[C@@H](Cc1ccc(O)cc1)C(=O)N[C@H](C(=O)N[C@@H](Cc1cnc[nH]1)C(=O)N[C@@H](CC(C)C)C(=O)N[C@@H](CC(N)=O)C(=O)N[C@@H](Cc1ccc(O)cc1)C(=O)N[C@@H](C)C(=O)N[C@H](C(N)=O)[C@@H](C)O)C(C)C)C[C@@H]3O[C@H]1C[C@H](N)[C@H](O)[C@H](C)O1 (X1-LRRYVHLNYAT-NH2) | 29 to 30.8 min | 28 µM | –
COc1cccc2c1C(=O)c1c(O)c3c(c(O)c1C2=O)C[C@@](O)(/C(C)=N/OCC(=O)N[C@@H](CC(C)C)C(=O)N[C@@H](CCCNC(=N)N)C(=O)N[C@@H](CCCNC(=N)N)C(=O)N[C@@H](Cc1ccc(O)cc1)C(=O)N[C@H](C(=O)N[C@@H](Cc1cnc[nH]1)C(=O)N[C@@H](CC(C)C)C(=O)N[C@H](C(=O)N[C@@H](Cc1ccc(O)cc1)C(=O)N[C@@H](C)C(=O)N[C@H](C(N)=O)[C@@H](C)O)[C@@H](C)O)C(C)C)C[C@@H]3O[C@H]1C[C@H](N)[C@H](O)[C@H](C)O1 (X1-LRRYVHLTYAT-NH2) | – | 21.7 µM | 29 min
COc1cccc2c1C(=O)c1c(O)c3c(c(O)c1C2=O)C[C@@](O)(/C(C)=N/OCC(=O)N[C@@H](CC(C)C)C(=O)N[C@@H](CCCNC(=N)N)C(=O)N[C@@H](CCCNC(=N)N)C(=O)N[C@@H](Cc1ccc(O)cc1)C(=O)N[C@H](C(=O)N[C@@H](Cc1cnc[nH]1)C(=O)N[C@@H](CC(C)C)C(=O)N[C@@H](Cc1ccc(O)cc1)C(=O)N[C@@H](Cc1ccc(O)cc1)C(=O)N[C@@H](C)C(=O)N[C@H](C(N)=O)[C@@H](C)O)C(C)C)C[C@@H]3O[C@H]1C[C@H](N)[C@H](O)[C@H](C)O1 (X1-LRRYVHLYYAT-NH2) | 30.8 to 31.7 min | 38.4 µM | –
COc1cccc2c1C(=O)c1c(O)c3c(c(O)c1C2=O)C[C@@](O)(/C(C)=N/OCC(=O)N[C@H](C(=O)N[C@@H](Cc1cnc[nH]1)C(=O)N[C@@H](CC(C)C)C(=O)NCC(=O)N[C@@H](Cc1ccc(O)cc1)C(=O)N[C@@H](C)C(=O)N[C@H](C(N)=O)[C@@H](C)O)C(C)C)C[C@@H]3O[C@H]1C[C@H](N)[C@H](O)[C@H](C)O1 (X1-VHLGYAT-NH2) | – | – | 26.1 min
